Assay results collected from several papers.
Cell line: MCF7
Read-out: cell growth or viability

COc1cc2c(OC)nc3c4cc5c(cc4cc(OC(C)=O)c3c2cc1OC)OCO5 — GI50 (MTT): 4.5 µM
COc1cc(O)c(CC=C(C)C)c2c1C(=O)CC(c1ccc(O)cc1)O2 (stereo not drawn) — IC50 (MTT; 48 h): > 100 µM
CC(C)(C)CC(C)(C)Nc1c(-c2cccc(C#N)c2)nc2ncccn12 — viability (MTT; 25 µM, 48 h): 73.6%
O=C(Nc1ccccc1OS(=O)(=O)c1ccc(F)cc1)c1ccc2ncccc2c1 — viability (MTT; 100 µM, 24 h): 85.6%
COc1ccc(-c2nc3ncccn3c2NC(C)(C)CC(C)(C)C)cc1O — viability (MTT; 25 µM, 48 h): 65.3%
C=C(C)[C@H](CC=C(C)C)Cc1c(O)cc(OC)c(C(=O)/C=C/c2ccc(O)cc2O)c1O — IC50 (MTT): 23 µM
CC1(C)CC[C@]2(C)CC[C@]3(C)[C@H]4CC=C5[C@@H](CC[C@H](O)C5(C)C)[C@]4(C)CC[C@@]3(C)[C@@H]2C1 — IC50 (WST-1): 28.4 µM
COc1cccc2c1C(=O)c1c(O)c3c(c(O)c1C2=O)C[C@@](O)(C(=O)CO)C[C@@H]3O[C@H]1C[C@H](N)[C@H](O)[C@H](C)O1 — viability (MTT; 10 µM, 24 h): 11.8%
COc1cc2c(OC)nc3c4cc5c(cc4cc(OCCN4CCC(N6CCCCC6)CC4)c3c2cc1OC)OCO5 — GI50 (MTT): 12 µM
O=c1[nH]cc(F)c(=O)[nH]1 — CC50 (crystal violet; 72 h): 641 µM
COC(=O)[C@]1(O)C[C@@H](O)[C@@H](O)[C@H](OC(=O)/C=C/c2ccc(O)c(O)c2)C1 — IC50 (WST-1): 10.2 µM
C=C(C)[C@H](CC=C(C)C)Cc1c(O)cc(O)c2c1O[C@H](c1ccccc1O)CC2=O — IC50 (MTT; 48 h): 21.3 µM
C/C=C(/C)C(=O)O[C@@H]1[C@H](OC(C)=O)c2c(ccc3ccc(=O)oc23)OC1(C)C — IC50 (WST-1): 39.1 µM
COc1cccc2c1C(=O)c1c(O)c3c(c(O)c1C2=O)C[C@@](O)(C(=O)CO)C[C@@H]3O[C@H]1C[C@H](N)[C@H](O)[C@H](C)O1 — IC50 (MTT; 48 h): 0.8 µM
CC(C)(C)CC(C)(C)Nc1c(-c2cccnc2)nc2ncccn12 — viability (MTT; 25 µM, 48 h): 93.9%
